mABHD4 FP = ABHD4 inhibitors, primary screen, biochemical, fluorescence polarization, mouse; purified mABHD4, FP-Rh probe fluorescence polarization; AID 720543, 2013; actives 0.54% (n = 370,000); inhibition, % at 8.92 µM;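 active = inhibition exceeding the mean over every tested compound plus 3 SD, cut at about 30% in these data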;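 note: 0% = plate median of compound wells and 100% = S159A mutant with DMSO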
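Doses – 8.92 µM, single dose · Material – wild-type mouse ABHD4 protein · Replication – single well per compound (singlicate) · Measure – percent inhibition of probe binding, normalized to plate controls · Schedule – 45 min compound pre-incubation plus 60 min probe step, 25 °C · Detection – fluorescence polarization with parallel and perpendicular emission, 525/598 nm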
HTRA1 inh = HTRA1 serine protease inhibitors, primary screen, biochemical, fluorescence polarization, HTS; inhibition, % at 5.96 µM; AID 504803, 2011; actives 0.5% (n = 340,000); recombinant HTRA1, FP-rhodamine activity-based probe; Q92743; in the data active = inhibition above about 36%;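 note: 0% = enzyme with DMSO and 100% = wells lacking enzyme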
rCAG binder-1 = binders of r(CAG) RNA repeats, primary screen, biochemical, fluorescence. r(CAG) RNA repeat, TO-PRO-1 dye displacement fluorescence. inhibition, % at 3 µM. AID 651821, 2012. actives 1.3% (n = 370,000);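 active = inhibition above the plate cutoff, the mean of all test compounds on that plate plus 3 SD, cut at about 35% in these data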;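 note: 0% = DMSO alone and 100% = 100 µM mitoxantrone as full dye displacement; higher means more dye released from RNA so lower well fluorescence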
TCR CD3 inh = inhibitors of human TCR-CD3 interaction, primary screen, biochemical, fluorescence, TAMRA-labeled TCR probe; T-cell receptor (TCR); inhibition, % at 9.4 µM; actives 0.37% (n = 360,000); AID 651800, 2012; in the data active = inhibition above about 19%;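 note: recombinant mutant TCR 2C K166C tagged with TAMRA read by polarization; 0% = receptor in buffer alone and 100% = receptor with positive control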
SIAE inh = human SIAE inhibitors, primary screen, biochemical, fluorescence polarization, FP-Rh probe, 1536-well HTS; Sialate O-acetylesterase (Homo sapiens), Q9HAT2; SIAE FP-Rh probe binding; inhibition, % at 9.66 µM; actives 0.69% (n = 370,000); AID 1053197, 2014;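 active = inhibition above a cutoff: mean of compounds within the control limits plus 3 SD of those, cut at about 17% in these data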;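 note: 0% = plate median of compound wells and 100% = probe without SIAE protein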
Target sequence (Q9HAT2 whole entry, looked up): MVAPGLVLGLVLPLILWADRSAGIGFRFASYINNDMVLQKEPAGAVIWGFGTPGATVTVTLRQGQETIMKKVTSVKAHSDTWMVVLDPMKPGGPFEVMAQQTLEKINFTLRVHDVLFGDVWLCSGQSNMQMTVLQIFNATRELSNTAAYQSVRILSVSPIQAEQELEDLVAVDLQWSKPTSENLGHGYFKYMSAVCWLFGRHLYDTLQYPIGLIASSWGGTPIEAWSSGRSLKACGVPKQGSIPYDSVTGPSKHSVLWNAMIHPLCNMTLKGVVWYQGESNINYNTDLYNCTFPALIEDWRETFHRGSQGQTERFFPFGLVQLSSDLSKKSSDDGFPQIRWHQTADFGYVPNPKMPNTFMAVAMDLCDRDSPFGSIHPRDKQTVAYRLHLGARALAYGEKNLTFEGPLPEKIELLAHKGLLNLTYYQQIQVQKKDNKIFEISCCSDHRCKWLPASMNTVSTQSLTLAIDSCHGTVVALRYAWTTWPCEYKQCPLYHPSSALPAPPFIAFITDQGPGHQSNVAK
PRMT1 inh = PRMT1 methyltransferase inhibitors, primary screen, biochemical, fluorescence polarization | Protein arginine N-methyltransferase 1 (Homo sapiens), Q99873 | recombinant PRMT1, activity-based probe fluorescence polarization | inhibition, % at 2.79 µM | actives 1.3% (n = 370,000) | AID 652257, 2013;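 active = inhibition above about 21% made by adding two undisclosed values, limit read from the data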
rCAG bind conf = small molecules binding CAG repeat RNA – biochemical, fluorescence, confirmation | shares compounds with rCAG binder-1 | r(CAG) RNA repeat, TO-PRO-1 dye displacement fluorescence | inhibition, % at 3 µM | actives 70% (n = 4,300);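 active = inhibition above a per-plate cutoff, the mean inhibition of sample wells plus 3 SD, cut at about 35% in these data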;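 note: loss of TO-PRO-1 fluorescence as compound displaces dye from 1x1 AA loop RNA; 0% = DMSO only wells and 100% = 100 µM mitoxantrone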
DNA CAG counter = displacement of TO-PRO-1 from CAG DNA duplex, counter-screen for rCAG RNA repeat binder project, biochemical, fluorescence, TO-PRO-1 dye, d(CAG) DNA oligo | shares compounds with rCAG binder-1 | d(CAG) DNA oligo TO-PRO-1 dye displacement | inhibition, % at 3 µM | actives 94% (n = 4,300);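 active = inhibition above its plate's cutoff, the mean test-well inhibition plus 3 SD, cut at about 4.8% in these data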;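 note: 0% = DNA dye mix with DMSO and 100% = 100 µM mitoxantrone; hits displace the dye from DNA and so lower well fluorescence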
DNA CAG DR = inhibitors of DNA CAG/GTC TO-PRO-1 complex, dose response, counter-screen for rCAG RNA repeat binder project, biochemical, fluorescence, TO-PRO-1 dye; actives 20% (n = 250); DNA CAG/GTC duplex TO-PRO-1 dye displacement fluorescence; shares compounds with rCAG binder-1; IC50, µM; in the data active = IC50 below about 10 µM
dCAG DNA bind = TO-PRO-1 dye complex inhibitors on d(CAG) DNA, dose response, counter-screen, biochemical, fluorescence, late stage; shares compounds with rCAG binder-1; d(CAG) DNA duplex TO-PRO-1 dye displacement; actives 80% (n = 30); AID 720649, 2013; IC50, µM
rCAG binder-2 = molecules binding r(CAG) RNA repeats, late stage dose response, late-stage follow-up, biochemical, fluorescence, dose response, powder samples; shares compounds with rCAG binder-1; r(CAG) RNA TO-PRO-1 dye displacement; IC50, µM; actives 100% (n = 30)
* = called active by the depositor; nt = no result given. In the library only some 3.5% were active in any assay of this set; here they are far more common. Unless noted, the rule behind the calls is not given here.

SMILES	mABHD4 FP	HTRA1 inh	rCAG binder-1	TCR CD3 inh	SIAE inh	PRMT1 inh	rCAG bind conf	DNA CAG counter	others
O=C(O)[C@H]1CCCN1C(=O)c1ccccc1N1C(=O)[C@@H]2Cc3c([nH]c4ccccc34)C(c3cccc(Cl)c3)N2C1=O (stereo partly specified)	-31.5	-9.8	38.8*	-3.5	-50.0	-0.1	64.7*	22.3*
CC(C)c1ccc(C2c3[nH]c4ccccc4c3C[C@H]3C(=O)N(c4ccccc4C(=O)N4CCC[C@@H]4C(=O)O)C(=O)N23)cc1 (stereo partly specified)	7.1	-11.3	46.4*	1.8	-12.0	0.6	70.7*	27.8*	DNA CAG DR=>29.9;dCAG DNA bind=>29.9;rCAG binder-2=1.94*
CCN(CC)S(=O)(=O)c1cc(NS(=O)(=O)c2cc(Cl)ccc2Cl)ccc1C	-3.9	-2.2	44.0*	12.0	0.6	-2.2	40.2*	11.7*
COCCNc1nc2c(-c3cccc(C(F)(F)F)c3)nnn2c2ccccc12	-2.0	-4.5	7.5	0.5	-1.9	-1.5	nt	nt
C[C@H]1C2CC(OC(=O)Nc3cccc(F)c3)C(C2)[C@H]2CCCCN21 (stereo partly specified)	2.1	nt	1.6	nt	4.3	-2.5	nt	nt
CCc1ccccc1NC(=O)CC(=O)Nc1ccccc1CC	3.3	5.5	-1.4	-1.3	-9.1	-0.4	nt	nt
COc1ccc(Cn2cc(COC(=O)N3CCCC3)nn2)cc1	5.5	nt	-0.2	nt	1.4	-4.0	nt	nt
Cc1ccc(NC(=S)N(Cc2ccco2)C2CCN(C(C)C)CC2)cc1	-3.9	-5.1	37.1*	4.8	12.6	-3.1	0.3	1.2
Fc1ccc(-c2nc3ccc(Cl)cn3c2Cc2ccccc2C(F)(F)F)cc1	3.1	nt	38.3*	-8.5	-4.7	-0.6	23.1	2.6
Cc1ccc(-c2[nH]nc(N)c2N=Nc2cccc(Cl)c2C)cc1	9.9	-1.3	41.7*	-1.1	4.0	0.7	23.4	11.7*
Nc1ccc(S(=O)(=O)Nc2nccs2)cc1N=Nc1ccccc1[N+](=O)[O-]	14.6	7.6	67.5*	10.8	5.4	24.7*	81.1*	47.9*
COc1ccc(S[C@]2(C(=O)NC3CC3)CC(=O)N[C@@H]2c2ccc(OC)cc2)cc1	-7.4	nt	1.8	nt	-2.5	-0.1	nt	nt
COc1ccc(OC)c(NC(=O)C(CC(=O)O)Cc2ccc(Cl)cc2)c1 (stereo unspecified)	2.3	1.4	12.2	6.0	-4.9	-1.7	nt	nt
O=C(CSc1cc([N+](=O)[O-])cc(S(=O)(=O)Cc2ccccc2)c1)NC1CC1	-1.0	2.1	56.0*	-2.0	7.1	1.4	5.4	5.6*
COc1cccc(OCC(=O)NNC(=S)Nc2ccc(Cl)cc2Cl)c1	7.4	-3.4	56.8*	7.2	2.9	3.0	47.0*	14.8*
COc1ccc2[nH]cc(C(C)c3c[nH]c4ccccc34)c2c1 (stereo unspecified)	0.4	nt	8.2	nt	9.3	1.3	nt	nt
COc1cc(/C=N/N2C(=O)CSC2=S)cc(Br)c1O	-224.5	-82.1	18.4	-260.5	-197.6	15.0	nt	nt
COc1cccc(/C=C2\SC(=S)N(C(C(=O)O)c3ccccc3)C2=O)c1OC (stereo unspecified)	0.5	-11.1	63.3*	6.8	0.4	8.0	63.0*	24.7*
COCCN(CCOC)Cc1c(O)ccc2c1O/C(=C\c1ccc(C)o1)C2=O	14.6	3.5	36.0*	6.5	8.0	18.9	-0.4	-1.4
O=C(OC12CCCN(C1)/C(=C/c1ccncc1)C2)c1cccc(F)c1 (stereo unspecified)	-1.8	nt	1.4	nt	-0.8	1.8	nt	nt
Cc1nn(-c2ccccc2)c(Cl)c1/C=C(\CC(=O)O)c1nc2ccccc2s1	-4.4	-8.4	42.4*	-1.6	3.2	-0.4	43.3*	12.9*
Cc1ccc(C2c3[nH]c4ccccc4c3C[C@H]3C(=O)N(c4ccccc4C(=O)N4CCC[C@H]4C(=O)O)C(=O)N23)cc1 (stereo partly specified)	-0.9	-10.1	38.7*	3.5	-12.0	-5.5	57.3*	18.1*
COc1ccc(S[C@]2(C(=O)NCc3ccccc3)CC(=O)N[C@@H]2c2ccc(OC)cc2)cc1	-3.8	nt	0.8	nt	-1.7	-1.6	nt	nt
COc1ccc(O)c(C(=O)c2cnc3nc4ccccc4n3c2)c1	-10.0	-19.6	39.6*	-11.4	-13.1	7.5	16.8	6.5*
CCOC(=O)[C@]12CCCC=C1N(Cc1ccc(OC)cc1)C(=O)[C@@H]2CC(=O)N1CCN(C(=O)C2CC2)CC1	0.9	nt	-0.1	nt	6.3	0.7	nt	nt
O=C1CS(=O)(=O)N(Cc2ccc(F)cc2)c2ccccc21	-19.9	-10.3	41.3*	1.0	7.2	-1.2	7.1	4.5*
COc1ccc(N2C(=O)CC(Sc3nc(C)cc(C)c3C#N)C2=O)cc1 (stereo unspecified)	1.0	-1.8	0.8	2.0	0.4	7.4	nt	nt
O=C1N=c2ccccc2=C1c1sc(NS(=O)(=O)Cc2ccccc2)nc1O	23.5	-0.9	34.3	-3.6	-4.5	2.4	nt	nt

Screening results deposited in PubChem by The Scripps Research Institute Molecular Screening Center.
